Assay: Toxicity liver stage against HepG2, at 10uM
Assay type: cell-based
Parameters: test concentration 10 uM, cell line HepG2-A16-CD81EGFP
Details: human, HepG2-A16-CD81EGFP cells; read-out: INHIBITION
How it was run: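 Uninfected HepG2-A16-CD81EGFP cells, 3 × 10^3 per well, 1536-well, plated on prespotted compound at 10 μM final, parasite-free screening media added to match infected plates; puromycin 10 μM positive, DMSO 0.5% negative; run in parallel with 48 h PbLuc assay at 37 °C, 5% CO2; viability by CellTiter-Glo luminescence, normalized to controls.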

Question: Which cytotoxicity at 10 µM does the source give for `O=C(N[C@@H]1CN(Cc2ccco2)[C@@H]2CCCO[C@@H]21)c1cscn1` here?
Answer: -105%

Question: With `O=C1CC(c2ccncc2)C2(CCN(Cc3cccnc3)CC2)N1` (centres undefined) as the molecule, how does the cytotoxicity at 10 µM read?
Answer: 6.26%

Question: For `CCS(=O)(=O)N1CCC2(CCC2NC(=O)c2ccn(C)c2)CC1` (centres undefined), which cytotoxicity at 10 µM is on record?
Answer: -2.11%

Question: For `O=C(c1ccc[nH]1)N1C[C@H]2CN(Cc3cccc(F)c3)C(=O)[C@H]2C1`, which cytotoxicity at 10 µM is on record?
Answer: 3.99%

Question: Which cytotoxicity at 10 µM does the source give for `Cc1cc(C)n(CCCN(C)c2cc(C3CC3)ncn2)n1` here?
Answer: -0.609%

Question: With `CN1CCN(C[C@@H]2CN(C3Cc4ccccc4C3)C[C@@H]2CO)CC1` as the molecule, how does the cytotoxicity at 10 µM read?
Answer: 8.29%

Question: With `O=S(=O)(c1cccnc1)N1CCCCC1CCN1CCOCC1` (centres undefined) as the molecule, how does the cytotoxicity at 10 µM read?
Answer: -3.03%

Question: Which cytotoxicity at 10 µM does the source give for `CCC(C(=O)NCC1=CCN(C)CC1)c1ccccc1` (centres undefined) here?
Answer: -7.66%

Question: Which cytotoxicity at 10 µM does the source give for `CO[C@H]1CN(C(C)C)C[C@@H]1NC(=O)Nc1ccc2oc(C)cc2c1` here?
Answer: 0.0448%

Question: With `COc1ccc(N2CCN(C(=O)CCc3n[nH]c(C)n3)CC2=O)cc1` as the molecule, how does the cytotoxicity at 10 µM read?
Answer: -0.524%

Question: With `Cc1ccc(C(C(=O)O)N(C)CCN2CCOCC2)c(F)c1` (centres undefined) as the molecule, how does the cytotoxicity at 10 µM read?
Answer: 4.28%

Question: Which cytotoxicity at 10 µM does the source give for `O=C(NCc1csc(-c2cnccn2)n1)c1cnn2c1CCCC2` here?
Answer: 0.209%

Question: For `O=C(O)CN(Cc1ccsc1)CC1CCCO1` (centres undefined), which cytotoxicity at 10 µM is on record?
Answer: -4.39%

Question: With `CCCc1nnc(NC(C)c2ccc(F)cc2)o1` (centres undefined) as the molecule, how does the cytotoxicity at 10 µM read?
Answer: 2.08%

Question: For `CCc1ccc(CN(C)C(=O)c2ccc(CSc3nnc[nH]3)o2)nc1`, which cytotoxicity at 10 µM is on record?
Answer: -2.19%

Question: With `O=C(O)c1ccnc(-c2ccnc(NCCc3ccc(F)cc3)n2)c1` as the molecule, how does the cytotoxicity at 10 µM read?
Answer: 1.74%

Question: For `CN(C)c1ccccc1C(=O)N1CCOC2(CNCCOC2)C1` (centres undefined), which cytotoxicity at 10 µM is on record?
Answer: -1.08%

Question: With `CC(O)c1cn(CC2CCN(C(=O)CN(C)C(C)C)CC2)nn1` (centres undefined) as the molecule, how does the cytotoxicity at 10 µM read?
Answer: -1.58%

Question: For `Cc1cc(C)c2nc(CN3C[C@H](CCO)[C@@H](N)C3)cc(O)c2c1`, which cytotoxicity at 10 µM is on record?
Answer: 5.29%

Question: For `Cc1ccccc1-n1cc(-c2ccnc(N[C@@H](CO)C(C)C)n2)cn1`, which cytotoxicity at 10 µM is on record?
Answer: -3.39%

Question: For `CN(C)C(=O)c1cccnc1-c1ccc2c(c1)OCCO2`, which cytotoxicity at 10 µM is on record?
Answer: 5.73%

Question: Which cytotoxicity at 10 µM does the source give for `COc1ccccc1N1CCN(C(=O)CCn2ccc(C)n2)CC1(C)C` here?
Answer: -8.64%

Question: For `COCC(=O)N1CCc2cccc(S(=O)(=O)N3CCN(C)CC3)c2C1`, which cytotoxicity at 10 µM is on record?
Answer: 5.07%

Question: For `CCn1cc(-c2cc(C(F)(F)F)n(CCCN)n2)cn1`, which cytotoxicity at 10 µM is on record?
Answer: -7.86%

Question: Which cytotoxicity at 10 µM does the source give for `Cc1nc(-c2ccccc2)sc1CNC1CCc2ncnn2C1` (centres undefined) here?
Answer: -4.07%

Question: Which cytotoxicity at 10 µM does the source give for `O=C(NCC1CCOC1)c1csc(-c2ccc(Cl)cc2)n1` (centres undefined) here?
Answer: -11.6%

Question: For `O=C(Cc1ccc2c(c1)CCC2)NCCNc1cnccn1`, which cytotoxicity at 10 µM is on record?
Answer: -0.037%

Question: With `COCCN1CCC(CNC(=O)C2(c3ccc(F)cc3)CCC2)CC1` as the molecule, how does the cytotoxicity at 10 µM read?
Answer: -4.45%

Question: Which cytotoxicity at 10 µM does the source give for `CCS(=O)(=O)N1CCC(NC(=O)c2cc(C)ccc2O)CC1` here?
Answer: -8.92%

Question: Which cytotoxicity at 10 µM does the source give for `Cn1cc(CC2CCN(C(=O)NCc3cccc(C#N)c3)C2)cn1` (centres undefined) here?
Answer: -12.3%

Question: With `COC(=O)c1cc(C(=O)N2CCCC(C)C2)n(-c2ccccc2)n1` (centres undefined) as the molecule, how does the cytotoxicity at 10 µM read?
Answer: -11.9%

Question: For `Cc1cc(C(=O)N2CCCC(n3nc(C)cc3C)C2)on1` (centres undefined), which cytotoxicity at 10 µM is on record?
Answer: -7.69%

Question: For `Cc1ccc(CNC(=O)CN2CCCC(Cn3cncn3)C2)s1` (centres undefined), which cytotoxicity at 10 µM is on record?
Answer: -1.78%

Question: For `O=C(CCCNc1ncccn1)N1CCCC(n2cccn2)C1` (centres undefined), which cytotoxicity at 10 µM is on record?
Answer: 7.34%

Question: For `CN1C(=O)CCC12CCC(NCc1ccsc1)CC2` (centres undefined), which cytotoxicity at 10 µM is on record?
Answer: 3.56%

Question: With `CNC(=O)CN1CC[C@H]2CN(C(=O)c3cccc(C)c3)C[C@H]2C1` as the molecule, how does the cytotoxicity at 10 µM read?
Answer: -2.45%

Question: Which cytotoxicity at 10 µM does the source give for `COCCN1CCc2ncnc(-c3ccccc3)c2CC1` here?
Answer: 9.99%

Question: With `C[C@H]1CN(c2ccccn2)C[C@@]12CCN(c1cccnc1)C2=O` as the molecule, how does the cytotoxicity at 10 µM read?
Answer: -2.62%

Question: Which cytotoxicity at 10 µM does the source give for `Cc1ccsc1C(=O)N1CCc2ncc(CN3CCCC3)n2CC1` here?
Answer: -111%

Question: With `O=C1N(CC2CCCC2)CCC12CCN(c1ncc(F)cn1)CC2` as the molecule, how does the cytotoxicity at 10 µM read?
Answer: 11.2%

Question: With `Cc1nc(N(C)C)nc2c1COCC21CCN(CC2CC2)C1` (centres undefined) as the molecule, how does the cytotoxicity at 10 µM read?
Answer: -8.94%

Question: Which cytotoxicity at 10 µM does the source give for `Cc1nnc(N2CCCC3(CN(Cc4nccs4)CCO3)C2)o1` (centres undefined) here?
Answer: 2.08%

Question: Which cytotoxicity at 10 µM does the source give for `Cn1cc(CN2CCOC3(CCCN(C(=O)c4ccco4)C3)C2)cn1` (centres undefined) here?
Answer: -23.9%

Question: With `COc1ccc(CN2CCC3(CCN(c4cccnc4)C3=O)C2)cc1` (centres undefined) as the molecule, how does the cytotoxicity at 10 µM read?
Answer: 5.16%

Question: With `CN(C)c1ncc(-c2cccc(F)c2)c(C2CNCCO2)n1` (centres undefined) as the molecule, how does the cytotoxicity at 10 µM read?
Answer: -29.9%

Question: With `Cc1oncc1C(=O)N1CC[C@@H]2[C@@H]1CC(=O)N2Cc1cccnc1` as the molecule, how does the cytotoxicity at 10 µM read?
Answer: 5.44%

Question: With `O=C1COC2(CCN(CC3CCC3)CC2)CN1c1cncnc1` as the molecule, how does the cytotoxicity at 10 µM read?
Answer: -1.11%

Question: With `CN(C)C[C@H]1C[C@@H]2CN(Cc3ccoc3)C[C@@H]2O1` as the molecule, how does the cytotoxicity at 10 µM read?
Answer: 4.85%

Question: Which cytotoxicity at 10 µM does the source give for `COCCN1C[C@@H](C)[C@@]2(COCCN(C(=O)c3cnc(C)cn3)C2)C1` here?
Answer: -0.665%

Question: For `CCN1Cc2nccn2CC(COCc2csc(C)n2)C1` (centres undefined), which cytotoxicity at 10 µM is on record?
Answer: 3.86%

Question: Which cytotoxicity at 10 µM does the source give for `COCC1CC2(CCN(Cc3ccccn3)CC2)CN1c1ncccn1` (centres undefined) here?
Answer: 14.4%

Question: For `Cc1nc(CO[C@@H]2CC[C@H]3[C@H]2OCCN3Cc2cccnc2)cs1`, which cytotoxicity at 10 µM is on record?
Answer: -1.43%

Question: Which cytotoxicity at 10 µM does the source give for `COCCN(C)CC(=O)N1C[C@@H]2CC[C@H]1CN(C(=O)c1ccncc1)C2` here?
Answer: -0.908%

Question: With `O=C1NCC2(CCC(C(=O)N3CCCC(O)C3)CC2)Oc2ccccc21` (centres undefined) as the molecule, how does the cytotoxicity at 10 µM read?
Answer: -24.1%
